According to ChEMBL document CHEMBL1146871, “Hydrazides of clozapine: a new class of D1 dopamine receptor subtype selective antagonists” (Bioorg Med Chem Lett, 2006):

Assays:
[1] = AUC in Sprague-Dawley rat plasma at 10 mg/kg, po; format: ADME, organism-based; set-up: dose 10 mg/kg, route oral
How it was run: (§1)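 Single oral dose of 10 mg/kg to two male Sprague-Dawley rats. Blood drawn at several time points. Plasma levels of individual animals, generally within ±25% of the mean, were used to calculate PK parameters.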

D(2) dopamine receptor [2] = target: T1, D(2) dopamine receptor (Homo sapiens, UniProt P14416); assay: Binding affinity at dopamine D2 receptor
How it was run: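 Membranes from cells stably expressing D2 receptor (4-7 pmol/mg protein; Ltk- cells in one passage, CHO in another), made by hypotonic lysis and 48,000g spin and stored at -80 °C. Incubated with 0.5 nM [3H]methylspiperone for 1 h at room temperature. Nonspecific binding set by 10 µM (-)-sulpiride. Rapid filtration, then scintillation counting. One-site competition fit; Ki is the mean of separate determinations.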

[3] = target: 5-hydroxytryptamine receptor 2A (Homo sapiens, UniProt P28223); assay: Binding affinity at 5HT2A receptor
D(1B) dopamine receptor = D(1B) dopamine receptor (Homo sapiens, UniProt P21918); assay: Binding affinity at dopamine D5 receptor
D(1A) dopamine receptor [4] = target: T2, D(1A) dopamine receptor (Homo sapiens, UniProt P21728); assay: Displacement of [3H]SCH 23390 from human dopamine D1 receptor expressed in CHO cells; format: cell-based
[5] = Tmax in Sprague-Dawley rat plasma at 10 mg/kg, po; format: ADME, organism-based; set-up: dose 10 mg/kg, route oral; how it was run: as §1
[6] = target: T3, Alpha-2A adrenergic receptor (Homo sapiens, UniProt P08913); assay: Binding affinity at adrenergic alpha2A receptor
T3 sequence (P08913 whole entry): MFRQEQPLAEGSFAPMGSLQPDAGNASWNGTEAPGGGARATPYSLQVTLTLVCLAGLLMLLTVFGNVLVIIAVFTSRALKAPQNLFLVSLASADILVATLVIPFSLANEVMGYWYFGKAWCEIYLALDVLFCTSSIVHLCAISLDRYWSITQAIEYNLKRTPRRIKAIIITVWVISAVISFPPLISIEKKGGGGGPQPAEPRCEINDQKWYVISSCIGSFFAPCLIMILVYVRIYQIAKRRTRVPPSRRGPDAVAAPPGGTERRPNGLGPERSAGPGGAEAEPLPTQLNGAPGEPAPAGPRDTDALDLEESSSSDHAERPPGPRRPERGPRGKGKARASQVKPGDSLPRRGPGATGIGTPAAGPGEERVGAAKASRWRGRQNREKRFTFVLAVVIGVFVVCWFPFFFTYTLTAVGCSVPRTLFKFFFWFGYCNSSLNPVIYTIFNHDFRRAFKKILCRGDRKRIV

[7] = Cmax in Sprague-Dawley rat plasma at 10 mg/kg, po; format: ADME, organism-based; set-up: dose 10 mg/kg, route oral; how it was run: as §1
D(4) dopamine receptor = target: T4, D(4) dopamine receptor (Homo sapiens, UniProt P21917); assay: Binding affinity at dopamine D4 receptor
T4 sequence (P21917 whole entry): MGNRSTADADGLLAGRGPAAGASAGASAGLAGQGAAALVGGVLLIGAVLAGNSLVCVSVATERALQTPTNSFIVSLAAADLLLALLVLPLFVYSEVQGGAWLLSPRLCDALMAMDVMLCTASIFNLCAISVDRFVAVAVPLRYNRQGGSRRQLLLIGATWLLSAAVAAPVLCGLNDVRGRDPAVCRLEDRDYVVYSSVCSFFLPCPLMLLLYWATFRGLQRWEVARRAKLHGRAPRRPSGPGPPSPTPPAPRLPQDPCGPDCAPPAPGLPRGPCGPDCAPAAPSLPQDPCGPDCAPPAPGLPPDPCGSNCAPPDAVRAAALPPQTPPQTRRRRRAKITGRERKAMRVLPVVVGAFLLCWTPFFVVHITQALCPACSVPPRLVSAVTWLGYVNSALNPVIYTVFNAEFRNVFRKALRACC

D(1A) dopamine receptor [8] = target: T2, D(1A) dopamine receptor; assay: Activity at dopamine D1 receptor by cAMP assay; format: functional; conditions: for Activity: filed as antagonist
D(2) dopamine receptor [9] = target: T1, D(2) dopamine receptor; assay: Displacement of [3H]methylspiperone from human dopamine D2 receptor expressed in CHO cells; format: cell-based

T2 sequence (P21728 whole entry): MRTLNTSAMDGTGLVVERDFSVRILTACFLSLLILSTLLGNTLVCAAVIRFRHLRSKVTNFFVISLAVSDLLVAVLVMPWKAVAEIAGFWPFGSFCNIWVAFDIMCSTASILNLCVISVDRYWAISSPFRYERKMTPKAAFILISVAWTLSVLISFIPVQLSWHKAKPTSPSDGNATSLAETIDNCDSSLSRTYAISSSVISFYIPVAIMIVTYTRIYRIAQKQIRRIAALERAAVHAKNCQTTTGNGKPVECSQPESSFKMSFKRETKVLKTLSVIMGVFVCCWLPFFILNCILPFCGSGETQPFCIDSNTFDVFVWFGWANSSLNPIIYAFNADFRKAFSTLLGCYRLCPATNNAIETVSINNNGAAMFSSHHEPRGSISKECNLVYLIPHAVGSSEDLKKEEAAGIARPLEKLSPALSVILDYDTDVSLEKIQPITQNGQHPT
T1 sequence (P14416 whole entry): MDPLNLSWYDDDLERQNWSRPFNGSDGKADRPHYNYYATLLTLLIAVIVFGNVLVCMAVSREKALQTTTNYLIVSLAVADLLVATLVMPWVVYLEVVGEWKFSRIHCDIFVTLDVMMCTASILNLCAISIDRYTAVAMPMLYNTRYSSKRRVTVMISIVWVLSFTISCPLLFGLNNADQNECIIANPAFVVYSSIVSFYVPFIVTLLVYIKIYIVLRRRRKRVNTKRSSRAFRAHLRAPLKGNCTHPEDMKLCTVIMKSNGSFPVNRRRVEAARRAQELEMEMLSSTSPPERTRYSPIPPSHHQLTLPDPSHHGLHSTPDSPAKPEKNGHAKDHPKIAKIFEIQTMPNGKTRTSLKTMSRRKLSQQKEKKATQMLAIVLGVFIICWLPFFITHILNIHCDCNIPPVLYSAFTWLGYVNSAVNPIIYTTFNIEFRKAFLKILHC
Sequence of D(1B) dopamine receptor (P21918 whole entry): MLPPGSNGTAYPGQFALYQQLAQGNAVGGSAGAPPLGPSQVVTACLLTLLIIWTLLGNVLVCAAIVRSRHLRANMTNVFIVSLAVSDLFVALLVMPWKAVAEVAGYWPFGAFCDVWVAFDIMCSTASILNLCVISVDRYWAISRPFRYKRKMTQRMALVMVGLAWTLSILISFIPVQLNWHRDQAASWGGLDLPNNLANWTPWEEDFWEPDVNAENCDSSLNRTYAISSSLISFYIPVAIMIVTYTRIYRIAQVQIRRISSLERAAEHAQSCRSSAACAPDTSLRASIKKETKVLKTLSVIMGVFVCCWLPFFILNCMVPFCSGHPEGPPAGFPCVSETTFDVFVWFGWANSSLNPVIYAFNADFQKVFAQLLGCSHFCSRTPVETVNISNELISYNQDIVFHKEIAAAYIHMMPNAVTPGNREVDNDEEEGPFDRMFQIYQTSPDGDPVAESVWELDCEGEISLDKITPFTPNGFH
Sequence of 5-hydroxytryptamine receptor 2A (P28223 whole entry): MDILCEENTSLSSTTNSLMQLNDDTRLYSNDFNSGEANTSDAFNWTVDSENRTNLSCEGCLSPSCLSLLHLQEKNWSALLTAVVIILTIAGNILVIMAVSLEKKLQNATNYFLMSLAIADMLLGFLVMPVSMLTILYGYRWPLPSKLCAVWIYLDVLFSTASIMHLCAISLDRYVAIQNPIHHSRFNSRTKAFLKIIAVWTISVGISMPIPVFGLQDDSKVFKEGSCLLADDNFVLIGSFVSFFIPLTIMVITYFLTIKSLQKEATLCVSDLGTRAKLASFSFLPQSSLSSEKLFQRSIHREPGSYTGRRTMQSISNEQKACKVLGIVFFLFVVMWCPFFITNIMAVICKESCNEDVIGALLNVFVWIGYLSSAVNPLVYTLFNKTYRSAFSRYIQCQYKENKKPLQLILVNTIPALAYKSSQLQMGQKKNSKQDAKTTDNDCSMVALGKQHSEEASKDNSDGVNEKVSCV

AUC [1] [ng·h/mL] | Ki (D(2) dopamine receptor [2]) [µM] | Ki [3] [µM] | Ki (D(1B) dopamine receptor) [µM] | Ki (D(1A) dopamine receptor [4]) [µM] | Tmax [5] [h] | Ki [6] [µM] | Cmax [7] [ng/mL] | Ki (D(4) dopamine receptor) [µM] | Kb (D(1A) dopamine receptor [8]) [µM] | Activity (D(1A) dopamine receptor [8]) | Ki (D(2) dopamine receptor [9]) [µM] | SMILES
2660 | 0.181 | 0.001 | 0.073 | 0.004 | 1 | 0.455 | 821 | 0.87 | 0.0028 | Antagonist | 0.181 | CN1CCN(C2=Nc3cc(Cl)ccc3N(NC(=O)c3ccccc3Cl)c3ccccc32)CC1
12900 | 0.458 | 0.001 | 0.105 | 0.0038 | 1 | 0.882 | 3570 | 0.977 | 0.002 | Antagonist | 0.458 | CN1CCN(C2=Nc3cc(Cl)ccc3N(NC(=O)c3cccc4ccccc34)c3ccccc32)CC1
